Active and inactive are the calls of the source. The rule behind the calls is not given here.
What was measured:
U-373MG ATCC [1] = assay: (§1) Antioxidant activity in human U373 cells assessed as increase of antioxidant response element-mediated phase 2 protein expression at 25 ug/ml after 24 hrs by luciferase reporter gene assay relative to control; type: functional
Outline: (§2)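 U373 astrocytoma cells stably carrying firefly luciferase under ARE control, grown in DMEM with 10% FCS and antibiotics. 5 × 10^4 cells/well seeded in quadruplicate, exposed 24 h to 25, 10, 5 or 2.5 μg/mL glycoside, then luciferase read. Controls: mock-treated and DMSO 0.25% v/v. Activity expressed as fold change versus 25 μM tert-butylhydroquinone; >2-fold over TBHQ scored a hit.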

[2] = Antioxidant activity in human U373 cells assessed as increase of antioxidant response element-mediated phase 2 protein expression after 24 hrs by luciferase reporter gene assay relative to TBHQ; type: functional, U-373MG ATCC; outline: as §2
U-373MG ATCC [3] = assay: Cytoprotective activity in human U373 cells assessed as effect of H2O2-stimulated lipid peroxidation assay at 2.5 to 25 ug/ml treated 24 hrs before H2O2 stimulation measured after 24 hrs by TBARS assay; type: functional, cell-based
Outline: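 U373 cells at 2 × 10^4/well in quadruplicate, 24 h pretreatment with 25, 10, 5 or 2.5 μg/mL glycoside, then 24 h in fresh media with glycoside and 300 μM H2O2. PBS-washed cells lysed by freeze–thaw; uncentrifuged lysate assayed for TBARS (MDA–TBA adduct, A532), calibrated with MDA 0–100 nmol/mL, reported as MDA equivalents. Mock and 0.25% DMSO controls.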

U-373MG ATCC [4] = assay: Cytoprotective activity in H2O2-stimulated human U373 cells assessed as increase of glutathione peroxidase activity treated 24 hrs before H2O2 stimulation measured after 24 hrs; type: functional, cell-based
Outline: (§3)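 U373 cells at 2 × 10^4/well in quadruplicate, pretreated 24 h with 25, 10, 5 or 2.5 μg/mL glycoside. Media replaced with fresh media containing glycoside plus 300 μM H2O2 for 24 h more. Cells PBS-washed, lysed by three freeze–thaw cycles, centrifuged; SOD (WST-1/xanthine oxidase inhibition, […], against SOD standard curve) or GPx measured by colorimetric kits.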

U-373MG ATCC [5] = assay: Cytoprotective activity in H2O2-stimulated human U373 cells assessed as increase of SOD activity treated 24 hrs before H2O2 stimulation measured after 24 hrs; type: functional, cell-based; outline: as §3
[6] = Cytotoxicity against human U373 cells; type: cell-based; conditions: u-373mg atcc
Outline: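 Viability measured by MTT tetrazolium reduction in parallel reporter U373 cultures under the reporter assay conditions: 24 h with 25, 10, 5 or 2.5 μg/mL glycoside, quadruplicate wells.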

[7] = as §1; type: functional, U-373MG ATCC; outline: as §2
[8] = tested on: xenobiotic response element (XRE)-mediated transcriptional activity; assay: Toxicity in human U373 cells assessed as effect on xenobiotic response element-mediated activity at 2.5 to 25 ug/ml after 24 hrs by luciferase reporter gene assay; type: cell-based, U-373MG ATCC; conditions: read-out: FC
Outline: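 XRE counterscreen: U373 astrocytoma cells stably carrying a luciferase cassette driven by the xenobiotic response element, grown in DMEM with 10% FCS and antibiotics. 5 × 10^4 cells/well in quadruplicate, 24 h with 25, 10, 5 or 2.5 μg/mL glycoside, then luciferase activity measured. Mock and DMSO (0.25% v/v) controls.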

U-373MG ATCC [9] = assay: Antioxidant activity in human U373 cells assessed as increase of antioxidant response element-mediated phase 2 protein expression after 24 hrs by luciferase reporter gene assay; type: functional, cell-based; outline: as §2
U-373MG ATCC [10] = assay: Cytoprotective activity in H2O2-stimulated human U373 cells assessed as increase of glutathione peroxidase activity at 2.5 to 25 ug/ml treated 24 hrs before H2O2 stimulation measured after 24 hrs; type: functional, cell-based; outline: as §3
U-373MG ATCC [11] = assay: Cytoprotective activity in H2O2-stimulated human U373 cells assessed as increase of SOD activity at 2.5 to 25 ug/ml treated 24 hrs before H2O2 stimulation measured after 24 hrs; type: functional, cell-based; outline: as §3

| SMILES | Activity (U-373MG ATCC [1]) | fold change (FC) [2] | Activity (U-373MG ATCC [3]) | Activity (U-373MG ATCC [4]) | Activity (U-373MG ATCC [5]) | Activity [6] | fold change (FC) [7] | fold induction at 24 h [8] | Activity (U-373MG ATCC [9]) | Activity (U-373MG ATCC [10]) | Activity (U-373MG ATCC [11]) |
| --- | --- | --- | --- | --- | --- | --- | --- | --- | --- | --- | --- |
| CC(C)(C)c1cc(O)ccc1O | Active |  |  |  |  |  |  |  |  |  |  |
| CC(=O)O[C@H]1[C@@H](O[C@@H]2O[C@@H](C)[C@H](O)[C@@H](O)[C@H]2O)[C@H]2[C@@H]3CC[C@H]4C[C@@H](O[C@H]5O[C@@H](CO)[C@H](O)[C@@H](O)[C@@H]5O[C@@H]5O[C@@H](C)[C@H](O)[C@@H](O)[C@H]5O)CC[C@]4(C)[C@H]3CC[C@]2(C)[C@H]1[C@H](C)CCCC(C)C [ACANTHIFOLIOSIDE G] |  | 2 | inactive | Dose-dependent effect | Dose-dependent effect | Non-toxic | 2.27 | > 2 | Dose-dependent effect |  |  |
| CC[C@H](C(C)C)[C@@H](O)C[C@@H](C)[C@H]1[C@@H](OC(C)=O)[C@@H](O[C@@H]2O[C@@H](C)[C@H](O)[C@@H](O)[C@H]2O)[C@H]2[C@@H]3CC=C4C[C@@H](O[C@H]5O[C@@H](CO)[C@H](O)[C@@H](O)[C@@H]5O[C@@H]5O[C@@H](C)[C@H](O)[C@@H](O)[C@H]5O)CC[C@]4(C)[C@H]3CC[C@@]21C [ACANTHIFOLIOSIDE J] |  |  |  |  |  |  | 1.52 |  |  | Active | Active |

Reference: ChEMBL document CHEMBL2203058, “Isolation of steroidal glycosides from the Caribbean sponge Pandaros acanthifolium” (J Nat Prod, 2012)
